According to ChEMBL document CHEMBL1122179, “1-(alkylamino)isochromans: hypotensives with peripheral and central activities” (J Med Chem, 1982):
The source made the active and inactive calls. No cut-off for these calls is given here.

How the values were obtained:
Rattus norvegicus [1] = assay: Delta BP refers to oral hypotensive activity of compound which is evaluated at 4 hr and 24 hr in restrained, normotensive conscious rats at a dose of 50 mg/kg; assay type: functional, organism-based; parameters: dose 50 mg/kg
Outline: (§1)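 Female Sprague-Dawley rats, normotensive, restrained in a towel. Blood pressure was read directly via chronic indwelling aortic cannulas exteriorized at the nape, before and 4 and 24 h after an oral dose suspended in carboxymethylcellulose (10 mL/kg). Values from two animals were averaged at each time; a mean change of at least 5 mmHg was taken as significant (p < 0.05).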

Rattus norvegicus [2] = assay: Delta BP refers to oral hypotensive activity of compound which is evaluated at 4 hr and 24 hr in restrained, normotensive conscious rats at a dose of 50 mg/kg; 2/2; assay type: functional; outline: as §1
Rattus norvegicus [3] = assay: Delta BP refers to oral hypotensive activity of compound which is evaluated at 4 hr and 24 hr in restrained, normotensive conscious rats at a dose of 50 mg/kg; 0/-1; assay type: functional; outline: as §1
Rattus norvegicus [4] = assay: Delta BP refers to oral hypotensive activity of compound which is evaluated at 4 hr and 24 hr in restrained, normotensive conscious rats at a dose of 50 mg/kg; -12/-5; assay type: functional; outline: as §1
Rattus norvegicus [5] = assay: Delta BP refers to oral hypotensive activity of compound which is evaluated at 4 hr and 24 hr in restrained, normotensive conscious rats at a dose of 15 mg/kg; -13/-14; assay type: functional; outline: as §1
Rattus norvegicus [6] = assay: Delta BP refers to oral hypotensive activity of compound which is evaluated at 4 hr and 24 hr in restrained, normotensive conscious rats at a dose of 50 mg/kg; -2/2; assay type: functional; outline: as §1
Rattus norvegicus [7] = assay: Delta BP refers to oral hypotensive activity of compound which is evaluated at 4 hr and 24 hr in restrained, normotensive conscious rats at a dose of 50 mg/kg; -4/-2; assay type: functional; outline: as §1
Rattus norvegicus [8] = assay: Delta BP refers to oral hypotensive activity of compound which is evaluated at 4 hr and 24 hr in restrained, normotensive conscious rats at a dose of 50 mg/kg; -13/-2; assay type: functional; outline: as §1
Rattus norvegicus [9] = assay: Delta BP refers to oral hypotensive activity of compound which is evaluated at 4 hr and 24 hr in restrained, normotensive conscious rats at a dose of 50 mg/kg; -19/-9; assay type: functional; outline: as §1
Rattus norvegicus [10] = assay: Delta BP refers to oral hypotensive activity of compound which is evaluated at 4 hr and 24 hr in restrained, normotensive conscious rats at a dose of 50 mg/kg; -19/-21; assay type: functional; outline: as §1
Rattus norvegicus [11] = assay: Delta BP refers to oral hypotensive activity of compound which is evaluated at 4 hr and 24 hr in restrained, normotensive conscious rats at a dose of 50 mg/kg; -22/-25; assay type: functional; outline: as §1
Rattus norvegicus [12] = assay: Delta BP refers to oral hypotensive activity of compound which is evaluated at 4 hr and 24 hr in restrained, normotensive conscious rats at a dose of 50 mg/kg; -16/3; assay type: functional; conditions: dose 15 mg/kg, in the assay text read “dose of 15 mg/kg” for “dose of 50 mg/kg”; outline: as §1
Rattus norvegicus [13] = assay: Delta BP refers to oral hypotensive activity of compound which is evaluated at 4 hr and 24 hr in restrained, normotensive conscious rats at a dose of 50 mg/kg; 3/2; assay type: functional; outline: as §1
Rattus norvegicus [14] = assay: Delta BP refers to oral hypotensive activity of compound which is evaluated at 4 hr and 24 hr in restrained, normotensive conscious rats at a dose of 50 mg/kg; -17/-16; assay type: functional; outline: as §1
Rattus norvegicus [15] = assay: Delta BP refers to oral hypotensive activity of compound which is evaluated at 4 hr and 24 hr in restrained, normotensive conscious rats at a dose of 50 mg/kg; -15/3; assay type: functional; outline: as §1
Rattus norvegicus [16] = assay: Delta BP refers to oral hypotensive activity of compound which is evaluated at 4 hr and 24 hr in restrained, normotensive conscious rats at a dose of 50 mg/kg; 0/-14; assay type: functional; outline: as §1

SMILES: COc1cc2c(cc1OC)C(C)(CCCN1CCN(c3ccccc3OC)CC1)OCC2 (stereo not given)
- Delta blood pressure (Rattus norvegicus [1]): inactive

SMILES: COc1cc2c(cc1OC)C(C)(CCN1CCN(c3ccccc3C)CC1)OCC2 (stereo not given)
- Delta blood pressure (Rattus norvegicus [1]): inactive

SMILES: COc1cc2c(cc1OC)C(CCN1CCN(c3ccccc3Cl)CC1)OC(C)(C)C2 (stereo not given)
- Delta blood pressure (Rattus norvegicus [1]): inactive

SMILES: COc1cc2c(cc1OC)C(CCCN1CCN(c3ccc(Cl)cc3)CC1)(c1ccc(F)cc1)OCC2 (stereo not given)
- Delta blood pressure (Rattus norvegicus [1]): inactive

SMILES: COc1cc2c(cc1OC)C(CN1CCN(c3cccc(C(F)(F)F)c3)CC1)OCC2 (stereo not given)
- Delta blood pressure (Rattus norvegicus [2]): 2 mmHg

SMILES: COc1cc2c(cc1OC)C(CCCN1CCN(c3cccc(Cl)c3)CC1)(c1ccc(F)cc1)OCC2 (stereo not given)
- Delta blood pressure (Rattus norvegicus [1]): inactive

SMILES: COc1cc2c(cc1OC)C(C)(C)COC2CCN1CCN(c2cccc(C(F)(F)F)c2)CC1 (stereo not given)
- Delta blood pressure (Rattus norvegicus [3]): 0 mmHg

SMILES: COc1cc2c(cc1OC)C(CN1CCN(c3ccccn3)CC1)OCC2 (stereo not given)
- Delta blood pressure (Rattus norvegicus [1]): inactive

SMILES: COc1cc2c(cc1OC)C(CCN1CCN(c3ccccn3)CC1)OCC2 (stereo not given)
- Delta blood pressure (Rattus norvegicus [4]): -12 mmHg
- Delta blood pressure (Rattus norvegicus [5]): -13 mmHg

SMILES: COc1cc2c(cc1OC)C(CCN1CCN(c3cccc(C(F)(F)F)c3)CC1)OCC2 (stereo not given)
- Delta blood pressure (Rattus norvegicus [6]): -2 mmHg

SMILES: COc1cc2c(cc1OC)C(C)(CCCN1CCN(c3ccccc3)CC1)OCC2 (stereo not given)
- Delta blood pressure (Rattus norvegicus [7]): -4 mmHg

SMILES: COc1cc2c(cc1OC)C(CCN1CCN(c3ccccc3OC)CC1)OCC2 (stereo not given)
- Delta blood pressure (Rattus norvegicus [1]): inactive

SMILES: COc1cc2c(cc1OC)C(C)(C)COC2CCN1CCN(c2ccc(Cl)cc2)CC1 (stereo not given)
- Delta blood pressure (Rattus norvegicus [8]): -13 mmHg

SMILES: COc1cc2c(cc1OC)C(C)(C)COC2CCN1CCN(c2ccc(F)cc2)CC1 (stereo not given)
- Delta blood pressure (Rattus norvegicus [1]): inactive

SMILES: COc1cc2c(cc1OC)C(CCN1CCN(c3ccccc3C)CC1)OCC2 (stereo not given)
- Delta blood pressure (Rattus norvegicus [9]): -19 mmHg

SMILES: COc1cc2c(cc1OC)C(CN1CCN(c3ccccc3Cl)CC1)OCC2 (stereo not given)
- Delta blood pressure (Rattus norvegicus [1]): inactive

SMILES: COc1cc2c(cc1OC)C(C)(CCN1CCN(c3cccc(C(F)(F)F)c3)CC1)OCC2 (stereo not given)
- Delta blood pressure (Rattus norvegicus [1]): inactive

SMILES: COc1cc2c(cc1OC)C(CCCN1CCN(c3ccccn3)CC1)(c1ccc(F)cc1)OCC2 (stereo not given)
- Delta blood pressure (Rattus norvegicus [10]): -19 mmHg

SMILES: COc1cc2c(cc1OC)C(CCCN1CCN(c3ccc(F)cc3)CC1)(c1ccc(F)cc1)OCC2 (stereo not given)
- Delta blood pressure (Rattus norvegicus [11]): -22 mmHg
- Delta blood pressure (Rattus norvegicus [12]): -16 mmHg

SMILES: COc1cc2c(cc1OC)C(CCN1CCN(c3ccccc3Cl)CC1)OCC2 (stereo not given)
- Delta blood pressure (Rattus norvegicus [13]): 3 mmHg

SMILES: COc1cc2c(cc1OC)C(C)(CCN1CCN(c3cccc(Cl)c3)CC1)OCC2 (stereo not given)
- Delta blood pressure (Rattus norvegicus [1]): inactive

SMILES: COc1cc2c(cc1OC)C(C)(C)COC2CCN1CCN(c2ccccn2)CC1 (stereo not given)
- Delta blood pressure (Rattus norvegicus [1]): inactive

SMILES: COc1cc2c(cc1OC)C(CCN1CCN(c3ccccn3)CC1)OC(C)(C)C2 (stereo not given)
- Delta blood pressure (Rattus norvegicus [1]): inactive

SMILES: COc1cc2c(cc1OC)C(CCN1CCN(c3ccc(Cl)cc3)CC1)OCC2 (stereo not given)
- Delta blood pressure (Rattus norvegicus [10]): -19 mmHg

SMILES: COc1cc2c(cc1OC)C(C)(CCCN1CCN(c3ccccc3Cl)CC1)OCC2 (stereo not given)
- Delta blood pressure (Rattus norvegicus [1]): inactive

SMILES: COc1cc2c(cc1OC)C(CCN1CCN(c3ccccc3OC)CC1)OC(C)(C)C2 (stereo not given)
- Delta blood pressure (Rattus norvegicus [14]): -17 mmHg
- Delta blood pressure (Rattus norvegicus [15]): -15 mmHg

SMILES: COc1cc2c(cc1OC)C(CN1CCN(c3ccc(F)cc3)CC1)OCC2 (stereo not given)
- Delta blood pressure (Rattus norvegicus [16]): 0 mmHg
